Experimental data taken from ChEMBL document CHEMBL2331117 (J Med Chem, 2013).

Columns and labels:
[1] = Plasma concentration in athymic mouse plasma xenografted with human MCF7 cells at 100 mg/kg, po after 1 hr; assay type: ADME, organism-based; set-up: dose 100 mg/kg, route oral
Outline: (§1)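 MCF-7 cells (5 × 10^6, in 50% cold HBSS/50% growth-factor-reduced matrigel) were implanted subcutaneously in the hindflank of 5–8 week old female nude mice. At 40–150 mg tumour size, mice received a single oral dose of 100 mg/kg, and plasma was sampled at the listed times after dosing.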

Mus musculus [2] = experiment: In vivo inhibition of mTORC1-mediated phosphorylation of 4EBP1 at ([…]) in human MCF7 cells xenografted into athymic nude mouse at 100 mg/kg, po after 8 hrs by Western blotting analysis relative to control; assay type: functional; conditions: MCF7, 8 h
Outline: (§2)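 MCF-7 cells (DMEM, 10% FBS) were implanted subcutaneously at 5 × 10^6 cells in 50% cold HBSS/50% growth-factor-reduced matrigel into the hindflank of 5−8 week old female nude mice. At tumor size 40−150 mg, mice received a single oral dose of 100 mg/kg. Tumor lysates were pooled per group. Phospho-AKT (S473, T308), p70S6K (T389), S6 (S240/244) and 4E-BP1 (T37/46) were measured by Western blot normalized to α-tubulin.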

Mus musculus [3] = experiment: In vivo inhibition of mTORC1-mediated phosphorylation of p70S6K at […] in human MCF7 cells xenografted into athymic nude mouse at 100 mg/kg, po after 24 hrs by Western blotting analysis relative to control; assay type: functional; conditions: MCF7, 24 h; outline: as §2
Mus musculus [4] = experiment: In vivo inhibition of mTORC2-mediated phosphorylation of AKT at […] in human MCF7 cells xenografted into athymic nude mouse at 100 mg/kg, po after 1 hr by Western blotting analysis relative to control; assay type: functional; conditions: MCF7, 1 h; outline: as §2
[5] = Drug uptake in tumor of athymic mouse xenografted with human PC3 cells at 100 mg/kg, po after 4 hrs; assay type: ADME, organism-based, Neoplasm, PC-3; set-up: dose 100 mg/kg, route oral; conditions: read-out: Drug uptake
Outline: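 PC-3 cells (3 × 10⁶, passages 10–14, in ice-cold HBSS) were implanted sc in 5–8 week old male nude mice. Tumors of 200–500 mg received a single oral 100 mg/kg dose. Plasma and tumor were collected at 1, 4, 8, 16, 24 and 32 h and homogenized in buffer. Lysates were pooled per group (n = 5), and phospho-proteins were measured by Western blot normalized to α-tubulin.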

[6] = Plasma concentration in athymic mouse plasma xenografted with human PC3 cells at 100 mg/kg, po after 4 hrs; assay type: ADME, organism-based, PC-3; set-up: dose 100 mg/kg, route oral
Mus musculus [7] = experiment: In vivo inhibition of mTORC1-mediated phosphorylation of 4EBP1 at ([…]) in human PC3 cells xenografted into athymic nude mouse at 100 mg/kg, po after 16 hrs by Western blotting analysis relative to control; assay type: functional; conditions: PC-3, 16 h
Outline: (§3)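 PC-3 cells grown in DMEM with 20% FBS were implanted subcutaneously at 3 × 10^6 cells in ice-cold HBSS into the hindflank of 5−8 week old male nude mice. At tumor size 200−500 mg, mice received a single oral dose of 100 mg/kg. Plasma and tumors were collected at 1, 4, 8, 16, 24 and 32 h. Tumor lysates from each group (n = 5) were pooled. Phospho-proteins were quantified by Western blot and normalized to α-tubulin.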

[8] = biological target: Serine/threonine-protein kinase Chk1 (Homo sapiens, UniProt O14757); experiment: Inhibition of CHK1 (unknown origin)
[9] = biological target: ALK tyrosine kinase receptor (Homo sapiens, UniProt Q9UM73); experiment: Inhibition of ALK (unknown origin)
[10] = biological target: RAC-alpha serine/threonine-protein kinase (Homo sapiens, UniProt P31749); experiment: Inhibition of AKT1 (unknown origin)
[11] = biological target: Phosphatidylinositol 4,5-bisphosphate 3-kinase catalytic subunit delta isoform (Homo sapiens, UniProt O00329); experiment: Inhibition of PI3Kdelta (unknown origin)
[12] = Oral bioavailability in cynomolgus monkey at 3 mg/kg; assay type: ADME, organism-based, Macaca fascicularis; conditions: in vivo
Outline: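 Male cynomolgus monkeys received 3 mg/kg intravenously and by oral gavage as a solution in EPW (5% ethanol/45% PEG400/water + 1:1.5 HCl m/m).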

[13] = Oral bioavailability in athymic nude mouse at 10 mg/kg; assay type: ADME, organism-based; conditions: in vivo
Outline: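 For single-dose PK, compound was given intravenously and by oral gavage as a solution in EPW (5% ethanol/45% PEG400/water + 1:2 HCl m/m). Doses were 10 mg/kg in female athymic nude mice and 3 mg/kg in female CD rats and male beagle dogs.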

[14] = Volume of distribution at steady state in CD rat at 3 mg/kg, iv; assay type: ADME, organism-based; set-up: dose 3 mg/kg, route intravenous; conditions: in vivo, read-out: Vdss
[15] = Half life in cynomolgus monkey at 3 mg/kg, iv; assay type: ADME, organism-based, Macaca fascicularis; set-up: dose 3 mg/kg, route intravenous; conditions: in vivo
Outline: (§4)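 Single-dose PK: female athymic nude mice (10 mg/kg), female CD rats and male beagle dogs (3 mg/kg), male cynomolgus monkeys (3 mg/kg), given iv and by oral gavage. Solution in EPW (5% ethanol/45% PEG400/water), with 1:2 HCl (m/m) for mouse, rat and dog and 1:1.5 HCl (m/m) for monkey. Plasma levels followed over 24 h.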

[16] = AUC (0 to infinity) in Beagle dog at 3 mg/kg, po; assay type: ADME, organism-based, Canis lupus familiaris; set-up: time infinity, dose 3 mg/kg, route oral; conditions: plasma; outline: as §4
[17] = AUC (0 to infinity) in cynomolgus monkey at 3 mg/kg, po; assay type: ADME, organism-based, Macaca fascicularis; set-up: dose 3 mg/kg, route oral, time infinity; conditions: plasma; outline: as §4
Plasma = experiment: Plasma concentration in athymic mouse plasma xenografted with human MCF7 cells at 100 mg/kg, po after 32 hrs; assay type: ADME, organism-based; set-up: dose 100 mg/kg, route oral; conditions: in vivo, BLD = below limit of detection; outline: as §1
[18] = Plasma protein binding in mouse at 5 uM; assay type: ADME, cell-free; conditions: read-out: PPB (converted)
[19] = Plasma protein binding in rat at 5 uM; assay type: ADME, cell-free; conditions: read-out: PPB (converted)
Cytochrome P450 3A4 = Cytochrome P450 3A4 (Homo sapiens, UniProt P08684); experiment: Inhibition of CYP3A4 (unknown origin); assay type: ADME
[20] = Plasma concentration in mouse at 100 mg/kg, po after 1 hr; assay type: ADME, organism-based; set-up: dose 100 mg/kg, route oral
[21] = biological target: Hepatocyte growth factor receptor (Homo sapiens, UniProt P08581); experiment: Inhibition of MET (unknown origin)
Mus musculus [22] = experiment: In vivo inhibition of mTORC1-mediated phosphorylation of p70S6K at […] in human PC3 cells xenografted into athymic nude mouse at 100 mg/kg, po after 1 hr by Western blotting analysis relative to control; assay type: functional; conditions: PC-3, 1 h; outline: as §3
Mus musculus [23] = experiment: In vivo inhibition of mTORC2-mediated phosphorylation of AKT at […] in human PC3 cells xenografted into athymic nude mouse at 100 mg/kg, po after 24 hrs by Western blotting analysis relative to control; assay type: functional; conditions: PC-3, 24 h
Outline: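 Human PC-3 cells were implanted subcutaneously into the hindflank of male nude mice aged 5−8 weeks, at 3 × 10^6 cells (passages 10−14, >95% viability) in ice-cold HBSS. At a tumor size of 200−500 mg, mice got one oral 100 mg/kg dose. Tumors were taken at 1, 4, 8, 16, 24 and 32 h. Lysates (n = 5 per group) were pooled, and phospho-AKT (T308) was read by Western blot, normalized to α-tubulin.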

[24] = biological target: ATP-dependent translocase ABCB1 (Homo sapiens, UniProt P08183); experiment: Activity at P-glycoprotein (unknown origin)

Sequence of ALK tyrosine kinase receptor (Q9UM73 whole entry): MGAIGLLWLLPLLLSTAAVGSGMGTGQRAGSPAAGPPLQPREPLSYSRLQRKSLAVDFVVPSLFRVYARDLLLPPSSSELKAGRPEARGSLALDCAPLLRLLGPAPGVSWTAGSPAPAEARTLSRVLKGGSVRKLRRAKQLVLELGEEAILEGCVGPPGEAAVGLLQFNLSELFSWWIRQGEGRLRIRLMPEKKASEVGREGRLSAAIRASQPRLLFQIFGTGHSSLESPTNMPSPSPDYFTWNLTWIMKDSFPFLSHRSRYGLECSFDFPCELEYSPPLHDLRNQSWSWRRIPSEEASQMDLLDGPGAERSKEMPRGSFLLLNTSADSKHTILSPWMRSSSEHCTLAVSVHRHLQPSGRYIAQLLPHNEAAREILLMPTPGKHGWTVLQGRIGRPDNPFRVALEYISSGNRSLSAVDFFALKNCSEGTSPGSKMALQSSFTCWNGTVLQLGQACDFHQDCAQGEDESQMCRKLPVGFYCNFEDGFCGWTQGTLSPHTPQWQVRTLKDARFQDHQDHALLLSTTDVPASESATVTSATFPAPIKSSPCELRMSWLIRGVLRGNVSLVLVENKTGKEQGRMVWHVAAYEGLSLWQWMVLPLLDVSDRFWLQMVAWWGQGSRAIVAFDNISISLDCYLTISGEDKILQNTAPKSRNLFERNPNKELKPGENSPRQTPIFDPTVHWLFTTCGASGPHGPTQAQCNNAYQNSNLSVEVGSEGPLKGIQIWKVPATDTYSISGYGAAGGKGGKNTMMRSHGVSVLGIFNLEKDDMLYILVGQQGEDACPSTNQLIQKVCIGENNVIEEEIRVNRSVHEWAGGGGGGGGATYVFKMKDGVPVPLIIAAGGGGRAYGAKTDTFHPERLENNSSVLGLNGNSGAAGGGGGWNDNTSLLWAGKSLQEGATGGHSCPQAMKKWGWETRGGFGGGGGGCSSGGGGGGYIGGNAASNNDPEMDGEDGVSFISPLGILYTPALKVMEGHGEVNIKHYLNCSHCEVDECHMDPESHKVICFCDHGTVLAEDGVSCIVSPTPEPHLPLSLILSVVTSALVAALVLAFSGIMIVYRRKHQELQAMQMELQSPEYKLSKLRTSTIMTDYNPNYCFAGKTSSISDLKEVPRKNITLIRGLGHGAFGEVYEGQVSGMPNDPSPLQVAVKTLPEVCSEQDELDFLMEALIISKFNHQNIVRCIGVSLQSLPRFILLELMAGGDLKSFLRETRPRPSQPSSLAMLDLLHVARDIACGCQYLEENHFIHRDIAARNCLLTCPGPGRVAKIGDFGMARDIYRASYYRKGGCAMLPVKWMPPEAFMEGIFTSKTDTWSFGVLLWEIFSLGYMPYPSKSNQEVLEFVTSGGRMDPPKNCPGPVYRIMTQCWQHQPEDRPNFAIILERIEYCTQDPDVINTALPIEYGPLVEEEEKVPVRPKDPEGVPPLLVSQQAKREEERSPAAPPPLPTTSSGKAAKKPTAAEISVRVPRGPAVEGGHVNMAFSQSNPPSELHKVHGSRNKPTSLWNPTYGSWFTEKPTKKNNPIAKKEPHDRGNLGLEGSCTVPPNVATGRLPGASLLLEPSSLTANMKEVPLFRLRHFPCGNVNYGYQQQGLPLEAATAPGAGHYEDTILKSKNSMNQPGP
Sequence of Hepatocyte growth factor receptor (P08581 whole entry): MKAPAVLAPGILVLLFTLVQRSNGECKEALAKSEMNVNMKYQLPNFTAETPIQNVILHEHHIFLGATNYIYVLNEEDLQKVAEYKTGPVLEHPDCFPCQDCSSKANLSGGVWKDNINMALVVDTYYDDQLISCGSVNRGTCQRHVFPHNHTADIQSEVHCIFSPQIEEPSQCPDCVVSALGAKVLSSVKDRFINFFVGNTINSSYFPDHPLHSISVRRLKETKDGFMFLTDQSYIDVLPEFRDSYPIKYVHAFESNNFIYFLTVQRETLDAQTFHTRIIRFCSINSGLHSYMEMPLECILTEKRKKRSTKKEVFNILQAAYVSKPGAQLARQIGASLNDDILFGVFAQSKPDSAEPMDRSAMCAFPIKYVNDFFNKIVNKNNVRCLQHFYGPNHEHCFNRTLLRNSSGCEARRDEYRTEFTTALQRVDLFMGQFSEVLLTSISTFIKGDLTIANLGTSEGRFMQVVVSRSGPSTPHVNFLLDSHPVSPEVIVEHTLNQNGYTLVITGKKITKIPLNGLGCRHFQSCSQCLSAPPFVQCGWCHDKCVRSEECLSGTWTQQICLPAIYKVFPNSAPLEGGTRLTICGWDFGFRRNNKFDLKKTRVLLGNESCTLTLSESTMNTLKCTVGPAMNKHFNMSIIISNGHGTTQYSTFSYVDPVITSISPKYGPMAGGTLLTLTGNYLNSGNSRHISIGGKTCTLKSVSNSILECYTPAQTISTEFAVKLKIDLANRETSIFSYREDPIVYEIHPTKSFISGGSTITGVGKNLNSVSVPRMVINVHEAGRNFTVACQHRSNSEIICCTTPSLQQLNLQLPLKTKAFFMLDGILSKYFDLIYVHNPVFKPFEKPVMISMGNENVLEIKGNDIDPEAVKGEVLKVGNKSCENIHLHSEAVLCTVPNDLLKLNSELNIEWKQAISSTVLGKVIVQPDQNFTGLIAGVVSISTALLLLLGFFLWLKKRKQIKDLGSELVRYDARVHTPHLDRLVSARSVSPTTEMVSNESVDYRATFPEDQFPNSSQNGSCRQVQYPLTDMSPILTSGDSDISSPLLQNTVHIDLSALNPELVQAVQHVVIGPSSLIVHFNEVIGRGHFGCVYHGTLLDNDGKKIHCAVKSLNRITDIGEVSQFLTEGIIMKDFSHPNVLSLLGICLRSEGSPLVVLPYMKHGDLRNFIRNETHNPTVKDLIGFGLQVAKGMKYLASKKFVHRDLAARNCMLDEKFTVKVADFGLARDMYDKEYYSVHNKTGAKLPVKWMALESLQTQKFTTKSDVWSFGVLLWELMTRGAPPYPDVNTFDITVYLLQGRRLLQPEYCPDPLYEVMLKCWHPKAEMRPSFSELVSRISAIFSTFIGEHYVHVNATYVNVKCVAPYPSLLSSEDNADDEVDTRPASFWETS
Sequence of Serine/threonine-protein kinase Chk1 (O14757 whole entry): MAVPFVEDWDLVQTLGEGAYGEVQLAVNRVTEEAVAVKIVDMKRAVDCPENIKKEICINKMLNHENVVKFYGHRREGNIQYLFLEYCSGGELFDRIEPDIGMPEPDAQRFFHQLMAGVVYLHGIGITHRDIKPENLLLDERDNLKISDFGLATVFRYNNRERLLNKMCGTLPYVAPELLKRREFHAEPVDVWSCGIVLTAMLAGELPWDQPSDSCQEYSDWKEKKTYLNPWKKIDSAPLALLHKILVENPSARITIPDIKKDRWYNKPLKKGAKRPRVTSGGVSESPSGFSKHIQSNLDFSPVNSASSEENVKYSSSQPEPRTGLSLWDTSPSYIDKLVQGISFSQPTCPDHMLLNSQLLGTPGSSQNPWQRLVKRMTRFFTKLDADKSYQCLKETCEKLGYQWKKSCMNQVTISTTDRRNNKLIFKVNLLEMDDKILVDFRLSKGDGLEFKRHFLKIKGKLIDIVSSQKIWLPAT
Sequence of Phosphatidylinositol 4,5-bisphosphate 3-kinase catalytic subunit delta isoform (O00329 whole entry, canonical isoform): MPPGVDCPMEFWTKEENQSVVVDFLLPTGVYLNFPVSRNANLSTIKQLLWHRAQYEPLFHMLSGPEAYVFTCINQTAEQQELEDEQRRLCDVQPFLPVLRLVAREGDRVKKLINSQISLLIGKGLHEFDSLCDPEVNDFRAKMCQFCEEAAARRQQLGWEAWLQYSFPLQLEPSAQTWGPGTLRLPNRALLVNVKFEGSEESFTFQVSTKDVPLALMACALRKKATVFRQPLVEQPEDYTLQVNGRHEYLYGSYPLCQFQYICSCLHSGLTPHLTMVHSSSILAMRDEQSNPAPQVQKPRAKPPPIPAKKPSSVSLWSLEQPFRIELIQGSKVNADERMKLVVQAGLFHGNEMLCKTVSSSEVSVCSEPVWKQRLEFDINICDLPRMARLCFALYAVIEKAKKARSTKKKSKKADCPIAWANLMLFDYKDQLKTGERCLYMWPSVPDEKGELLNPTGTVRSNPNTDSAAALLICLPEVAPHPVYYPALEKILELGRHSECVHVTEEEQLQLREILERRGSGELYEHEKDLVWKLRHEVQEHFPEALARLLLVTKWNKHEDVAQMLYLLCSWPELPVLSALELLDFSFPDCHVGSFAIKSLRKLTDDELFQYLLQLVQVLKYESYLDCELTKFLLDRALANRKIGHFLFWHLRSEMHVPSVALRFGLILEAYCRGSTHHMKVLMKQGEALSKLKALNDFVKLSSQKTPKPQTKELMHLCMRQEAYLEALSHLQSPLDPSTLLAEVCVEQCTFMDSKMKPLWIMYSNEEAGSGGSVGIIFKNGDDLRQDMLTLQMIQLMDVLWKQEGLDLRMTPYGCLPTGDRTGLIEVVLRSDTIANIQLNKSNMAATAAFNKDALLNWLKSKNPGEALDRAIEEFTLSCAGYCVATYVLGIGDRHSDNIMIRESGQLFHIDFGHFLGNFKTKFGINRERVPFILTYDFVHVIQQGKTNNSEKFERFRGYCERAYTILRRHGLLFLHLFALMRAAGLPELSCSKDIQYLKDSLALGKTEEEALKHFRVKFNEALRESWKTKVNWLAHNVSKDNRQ
Sequence of Cytochrome P450 3A4 (P08684 whole entry): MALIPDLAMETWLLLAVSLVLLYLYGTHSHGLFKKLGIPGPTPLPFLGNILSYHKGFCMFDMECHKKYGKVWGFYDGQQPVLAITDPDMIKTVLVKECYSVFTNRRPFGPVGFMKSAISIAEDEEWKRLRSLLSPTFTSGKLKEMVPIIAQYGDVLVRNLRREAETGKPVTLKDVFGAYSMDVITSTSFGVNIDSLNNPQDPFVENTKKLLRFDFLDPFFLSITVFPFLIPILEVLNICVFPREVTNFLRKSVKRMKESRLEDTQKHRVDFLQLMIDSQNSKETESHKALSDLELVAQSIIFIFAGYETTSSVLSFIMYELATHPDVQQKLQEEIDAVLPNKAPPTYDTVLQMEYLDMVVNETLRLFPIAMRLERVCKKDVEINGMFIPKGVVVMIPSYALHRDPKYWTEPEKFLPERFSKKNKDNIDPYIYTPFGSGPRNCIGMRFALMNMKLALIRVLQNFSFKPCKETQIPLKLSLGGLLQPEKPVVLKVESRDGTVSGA

In the case of `Cc1c(C(=O)N2CCOc3ccc(-c4ccc(N)nc4)cc3C2)ccc(S(C)(=O)=O)c1F`, the concentration at 1 h [1] is reported as 34.4 µM, the inhibition in vivo at 100 mg/kg (Mus musculus [2]) is reported as 88% and the inhibition in vivo at 100 mg/kg (Mus musculus [3]) is reported as -19%. It also gave an inhibition in vivo at 100 mg/kg (Mus musculus [4]) of 6%, a concentration at 4 h [5] of 18.6 µM and a concentration at 4 h [6] of 21.3 µM. It also gave an inhibition in vivo at 100 mg/kg (Mus musculus [7]) of 51%, an IC50 [8] of over 3.5 µM and an IC50 [9] of over 3.5 µM. The IC50 [10] was over 3.5 µM, the IC50 [11] was over 5 µM and the bioavailability [12] was 53.4%. For the same compound, the bioavailability [13] was 31.4%, the Vd [14] was 1.27 L/kg and the half-life [15] was 51.6 min. The AUC(0-inf) [16] was 7.66 µM·h, the AUC(0-inf) [17] was 0.7 µM·h and the Cp (Plasma) was “BLD”. It also gave a fraction unbound at 5 µM [18] of 0.16, a fraction unbound at 5 µM [19] of 0.15 and an INH (Cytochrome P450 3A4) of 24.6 µM. For the same compound, the concentration at 1 h [20] was 22 µM, the IC50 [21] was over 3.5 µM and the inhibition in vivo at 100 mg/kg (Mus musculus [22]) was 87%. The inhibition in vivo at 100 mg/kg (Mus musculus [23]) was 11% and the Activity [24] was over 20 µM.
